Screening data as filed in PubChem.
The list is not random: actives were taken first. Their share in the collection is about 2.3%.
Rtt109 HAT inh: C. albicans Rtt109 histone acetyltransferase inhibition | purified Rtt109/Vps75, ThioGlo CoA-SH fluorescence, 4 h | inhibition, % at 34.9 µM | actives 0.16% (n = 330,000);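 active = inhibition of at least 50% in every replicate; inconclusive = best replicate reaches 50% inhibition but some replicates fall short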
Target sequence (Q5AAJ8 whole entry, looked up): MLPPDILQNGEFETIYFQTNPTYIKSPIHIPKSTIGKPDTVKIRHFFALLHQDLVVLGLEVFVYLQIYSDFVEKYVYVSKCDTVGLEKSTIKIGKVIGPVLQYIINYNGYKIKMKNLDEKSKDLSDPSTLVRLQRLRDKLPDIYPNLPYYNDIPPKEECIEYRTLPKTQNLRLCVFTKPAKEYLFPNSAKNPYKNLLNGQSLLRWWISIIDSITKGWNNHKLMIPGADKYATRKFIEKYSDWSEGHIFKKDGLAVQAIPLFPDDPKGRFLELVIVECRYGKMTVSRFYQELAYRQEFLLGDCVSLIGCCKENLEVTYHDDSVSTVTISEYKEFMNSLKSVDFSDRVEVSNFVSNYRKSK
Env fusion inh: HIV envelope-mediated fusion inhibition; actives 1.1% (n = 360,000); inhibition, % at 12.3 µM; HeLa-JRFL Env/CEM21 cell fusion, luciferase;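 active = mean replicate inhibition score of at least 50 and every replicate individually at or above 50; inconclusive = only one of the two criteria met; inactive = mean below 50 and not all replicates reaching 50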;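 note: 0% = plate neutral controls and 100% = maraviroc near 300 nM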
N-glyco inh: N-linked glycosylation inhibition; actives 0.23% (n = 360,000); D54 ERlucT glycosylation luciferase reporter, 24 h; percent of 100 nM tunicamycin response; reporter increase, % at 12.5 µM; AID 588692;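 active = mean luciferase reporter signal, scaled so untreated is 0 and the glycosylation-blocking control 100, at or above a set limit in every replicate; inconclusive = mean reaches the limit but not every replicate does; inactive = mean below the limit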;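 note: luciferase carries N-glycosylation sites so blocking glycosylation raises the light; 0% = median of neutral control wells and 100% = median of 100 nM tunicamycin wells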
Arr AP2 block: human beta-arrestin and AP2 interaction inhibition. FITC-arrestin peptide / GST-AP2 beads, flow cytometry; AP2 beta2 appendage carries R879A mutation. inhibition, % at 10 µM. actives 0.31% (n = 340,000). AID 504490;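 active = inhibition above a set limit, near 3 SD of compounds lacking own fluorescence, cut at about 54% in these data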;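 note: plate controls were DMSO wells for no effect and 5 µM unlabelled arrestin peptide for full effect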
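Test system: GST-tagged AP2 beta2-adaptin appendage (R879A) on 4 µm glutathione beads; also added: fluorescein-tagged arrestin peptide at 50 nM final; timing: 12 min plus 1 h, RT; signal: flow cytometry, FL1 (488/535 nm); read-out: percent drop in bead-associated FITC signal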
PfHsp90 set2: reduces growth (ATP signal) of yeast expressing P. falciparum Hsp90 | S. cerevisiae expressing PfHsp90, BacTiter-Glo ATP, 48 h; yeast lacking PDR1 and PDR3 efflux regulators | inhibition, % at 9.4 µM | actives 0.32% (n = 310,000);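 active = every replicate shows inhibition above about 80%, whatever the replicate mean, limit read from the data; inconclusive = mean inhibition reaches the set limit but some replicate falls short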;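 note: 0% = DMSO neutral controls and 100% = 20 µM radicicol positive controls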
PAX8 reporter: inhibitors of PAX8 transcriptional activity in RMG-I cells | RMG-I TPO-luciferase reporter, SteadyGlo, 24 h | inhibition, % at 12.6 µM | actives 1.2% (n = 360,000);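 active = mean replicate inhibition at least 60% with every replicate also reaching 60%; inconclusive = only one of the two criteria is met; inactive = mean below 60% and not all replicates reaching 60%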;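 note: luciferase light reporting Pax8 driven TPO promoter activity; plate controls were median of neutral control wells for no effect and mitoxantrone controls for full effect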
Numbers without * were called inactive; ? = inconclusive; / = no result given; ! = a repeat was not active; [ ] = remark or other dose.

SMILES	Rtt109 HAT inh	Env fusion inh	N-glyco inh	Arr AP2 block	PfHsp90 set2	PAX8 reporter
N#C[C@H]1[C@@H](c2ccc(-c3cccc(F)c3)cc2)[C@@H](CO)N1C(=O)NC1CCCCC1	/	/	/	/	/	68*
C[C@H](CO)N1C[C@H](C)[C@@H](CN(C)Cc2ccc(C(F)(F)F)cc2)Oc2ccc(NS(=O)(=O)c3ccc(F)cc3)cc2C1=O	/	12[16.7 µM]	/	/	/	20
CN(C(=O)CCc1nc(-c2ccccc2F)no1)c1ccccc1	55*	2	-3	16	-1	-13
C[C@H](CO)N1C[C@H](C)[C@@H](CN(C)C(=O)Cc2ccccc2)OCc2ccccc2-c2c(n(C)c3ccccc23)C1=O	/	12[16.7 µM]	/	/	/	66*
COc1ccc(N2CCN(C(=O)c3ccc(CNS(=O)(=O)c4ccc(C)cc4)cc3)CC2)cc1	-1	1	-5	-2	-6	19
O=C(N/N=C/c1sc2ccccc2c1O)c1ccccc1	19	/	-15	3	100*	/
Cc1cc(C)n(Cc2ccc(NC(=O)c3ccc(COc4ccccc4Br)cc3)cc2)n1	-8	79*	-5	5	3	/
C[C@@H]1CCCCO[C@@H](CN(C)C)[C@H](C)CN([C@H](C)CO)C(=O)c2cc(NC(=O)Nc3ccc(C(F)(F)F)cc3)ccc2O1	/	-21[16.7 µM]	/	/	/	63*
Cc1ccsc1/C=N/NC(=O)C(N)=O	-8	-16	3	-6	-27	12
O=C(Nc1cc(F)ccc1F)N1CC(=O)N2[C@@H](CO)[C@H](c3ccc(-c4cccc(F)c4)cc3)[C@@H]2C1	/	/	/	/	/	-3
O=S1(=O)CCC(NS(=O)(=O)/C=C/c2ccccc2)C1 (centres undefined)	-3	-14	0	8	19	/
COc1ccc2oc(=O)c(-c3csc(Nc4cccc(O)c4)n3)cc2c1	9	/	4	11	103*	-27
COc1ccc(NC(=O)N2CCCCN3[C@H](C2)[C@@H](c2ccc(C#Cc4ccccc4)cc2)[C@@H]3CO)cc1	/	/	/	/	/	92*
CC(O)CN=c1cc(-c2ccccc2)oc2ccc(Cl)cc12 (centres undefined)	-2	/	29*	8	-6	/
CCCCC[C@@H](C)N1C[C@H](COCc2ccccc2)Oc2cc(N3CCC[C@H]3C(N)=O)ccc2S1(=O)=O	/	76*	/	/	/	0
COc1cccc(CN(C)C(=O)C(CCSC)NS(=O)(=O)c2ccc3c(c2)OCCO3)c1OC (centres undefined)	-2	9	-6	-5	16	70*
C[C@@H]1CCCCO[C@@H](CN(C)Cc2ccc(C(F)(F)F)cc2)[C@@H](C)CN([C@@H](C)CO)C(=O)c2cc(NC(=O)CCC(F)(F)F)ccc2O1	/	10[16.7 µM]	/	/	/	72*
Cc1cccc(S(=O)(=O)N2CC[C@@H]3[C@H](CO)Nc4ccc(C#Cc5cccnc5)cc4[C@@H]32)c1	/	/	/	/	/	14
Cc1[nH]nc2ncc(C(=O)c3ccccc3O)cc12	8	64*	-10	1	6	-13
C[C@H](CO)N1C[C@H](C)[C@@H](CN(C)C(=O)c2ccc3c(c2)OCO3)Oc2cc(C#Cc3ccccc3F)ccc2S1(=O)=O	/	11[16.7 µM]	/	/	/	79*
COc1ccc(S(=O)(=O)Nc2ccc3c(c2)C(=O)N([C@H](C)CO)C[C@H](C)[C@@H](CN(C)Cc2ccc(Cl)c(Cl)c2)OCCCC[C@H](C)O3)cc1	/	39[16.7 µM]	/	/	/	47
COc1cc(C(=O)NCC2CCCO2)ccc1OCc1ccc(Cl)cc1 (centres undefined)	4	/	-1	-1	-23	-37
O=C(Nc1ccc(F)cc1)N[C@@H]1CC[C@H](CCn2cc(C3(O)CCCC3)nn2)O[C@H]1CO	/	-6[16.7 µM]	/	/	/	-13
O=C(CSc1nc2ccccc2c(=O)[nH]1)Nc1cccc([N+](=O)[O-])c1	2	63*	0	-19	-4	-4
COc1cc(C2c3cc4c(cc3CC3COC(=O)N32)OCO4)cc(OC)c1OC (centres undefined)	-3	-37	3	-19	5	72*
SMILES	Rtt109 HAT inh	Env fusion inh	N-glyco inh	Arr AP2 block	PfHsp90 set2	PAX8 reporter
COc1ccc(/C=C/C(=O)NC(=S)Nc2cc3oc4ccccc4c3cc2OC)cc1	-1	-1	0	6	-7	24
COCCOC(=O)N1C(=O)[C@@]2(c3cc(C#CCCO)ccc31)[C@H](C(=O)NC[C@H](O)c1ccccc1)[C@H]1C(=O)O[C@H](c3ccccc3)[C@H](c3ccccc3)N1[C@@H]2c1ccc(O)cc1	/	-20[16.7 µM]	/	/	/	/
Cc1ccc(-c2nnn(CC(=O)N(CC3CCCO3)C(C(=O)NC3CCCCC3)c3ccc(F)cc3)n2)o1 (centres undefined)	5	116*	-1	17	-15	/
O=C(Nc1cnccn1)Nc1ccccc1Cl	11	-19	2	2	-16	-1
COCCn1c(SCC(=O)Nc2ccc(N3CCOCC3)cc2)nc2ccccc21	-2	0	2	18	11	-1
COCCNC(=O)C[C@@H]1C[C@@H]2c3cc(NC(=O)Nc4ccccc4F)ccc3O[C@@H]2[C@H](CO)O1	/	-15[16.7 µM]	/	/	/	-10
O=S(=O)(N[C@@H]1CC[C@@H](CCn2cc(-c3cccnc3)nn2)O[C@H]1CO)c1ccc(Cl)cc1	/	5[16.7 µM]	/	/	/	3
CN(C)c1ccc2c(c1)[C@H]1C[C@H](CC(=O)NC3CCCC3)O[C@H](CO)[C@H]1O2	/	1[16.7 µM]	/	/	/	3
O=C(c1ccccn1)N(Cc1ccco1)C1(C(=O)NC2CCCC2)CCCCC1	-10	20	4	3	/	-18
C[C@@H]1CCCCO[C@@H](CN(C)Cc2ccc(Cl)c(Cl)c2)[C@H](C)CN([C@H](C)CO)C(=O)c2cc(NC(=O)NC3CCCCC3)ccc2O1	/	72*[16.7 µM]	/	/	/	65*
S=C(Nc1ccc(Cl)c(Cl)c1)N1CCCC1	-6	-2	-4	8	14	5
O=C(NC1CCCCC1)N[C@H]1CC[C@@H](CCNS(=O)(=O)c2ccc(F)cc2)O[C@@H]1CO	/	8[16.7 µM]	/	/	/	-3
O=C(c1ccc(Cl)c(Cl)c1)N1CCC(=O)N(C(COCc2cccc(C(F)(F)F)c2)Cc2ccccc2)CC1 (centres undefined)	3	80*	2	24	19	20
COc1ccc(C(=O)/C=C2\Sc3ccccc3N2C)cc1	-16	-201	-11	10	10	-70
C/C=C/c1ccc2c(c1)O[C@H](CN(C)C(=O)NC1CCCCC1)[C@H](C)CN([C@@H](C)CO)S2(=O)=O	/	56*[16.7 µM]	/	/	/	-6
COC(=O)c1ccc(COc2ccccc2/C=C(\C#N)C(=O)Nc2c(C)cccc2C)cc1	-2	6	37*	6	38	6
